According to ChEMBL document CHEMBL3822431, “Hydroxychalcone inhibitors of Streptococcus mutans glucosyl transferases and biofilms as potential anticaries agents” (Bioorg Med Chem Lett, 2016):
Activity calls are given as the source filed them. The rule behind the calls is not given here.

Key:
[1] = biological target: T1, Glucosyltransferase-S (Streptococcus mutans serotype c (strain ATCC 700610 / UA159)) (UniProt P49331); experiment: Inhibition of Wild-type Streptococcus mutans UA159 glucosyltransferase D at 50 uM by zymography
T1 sequence (whole entry): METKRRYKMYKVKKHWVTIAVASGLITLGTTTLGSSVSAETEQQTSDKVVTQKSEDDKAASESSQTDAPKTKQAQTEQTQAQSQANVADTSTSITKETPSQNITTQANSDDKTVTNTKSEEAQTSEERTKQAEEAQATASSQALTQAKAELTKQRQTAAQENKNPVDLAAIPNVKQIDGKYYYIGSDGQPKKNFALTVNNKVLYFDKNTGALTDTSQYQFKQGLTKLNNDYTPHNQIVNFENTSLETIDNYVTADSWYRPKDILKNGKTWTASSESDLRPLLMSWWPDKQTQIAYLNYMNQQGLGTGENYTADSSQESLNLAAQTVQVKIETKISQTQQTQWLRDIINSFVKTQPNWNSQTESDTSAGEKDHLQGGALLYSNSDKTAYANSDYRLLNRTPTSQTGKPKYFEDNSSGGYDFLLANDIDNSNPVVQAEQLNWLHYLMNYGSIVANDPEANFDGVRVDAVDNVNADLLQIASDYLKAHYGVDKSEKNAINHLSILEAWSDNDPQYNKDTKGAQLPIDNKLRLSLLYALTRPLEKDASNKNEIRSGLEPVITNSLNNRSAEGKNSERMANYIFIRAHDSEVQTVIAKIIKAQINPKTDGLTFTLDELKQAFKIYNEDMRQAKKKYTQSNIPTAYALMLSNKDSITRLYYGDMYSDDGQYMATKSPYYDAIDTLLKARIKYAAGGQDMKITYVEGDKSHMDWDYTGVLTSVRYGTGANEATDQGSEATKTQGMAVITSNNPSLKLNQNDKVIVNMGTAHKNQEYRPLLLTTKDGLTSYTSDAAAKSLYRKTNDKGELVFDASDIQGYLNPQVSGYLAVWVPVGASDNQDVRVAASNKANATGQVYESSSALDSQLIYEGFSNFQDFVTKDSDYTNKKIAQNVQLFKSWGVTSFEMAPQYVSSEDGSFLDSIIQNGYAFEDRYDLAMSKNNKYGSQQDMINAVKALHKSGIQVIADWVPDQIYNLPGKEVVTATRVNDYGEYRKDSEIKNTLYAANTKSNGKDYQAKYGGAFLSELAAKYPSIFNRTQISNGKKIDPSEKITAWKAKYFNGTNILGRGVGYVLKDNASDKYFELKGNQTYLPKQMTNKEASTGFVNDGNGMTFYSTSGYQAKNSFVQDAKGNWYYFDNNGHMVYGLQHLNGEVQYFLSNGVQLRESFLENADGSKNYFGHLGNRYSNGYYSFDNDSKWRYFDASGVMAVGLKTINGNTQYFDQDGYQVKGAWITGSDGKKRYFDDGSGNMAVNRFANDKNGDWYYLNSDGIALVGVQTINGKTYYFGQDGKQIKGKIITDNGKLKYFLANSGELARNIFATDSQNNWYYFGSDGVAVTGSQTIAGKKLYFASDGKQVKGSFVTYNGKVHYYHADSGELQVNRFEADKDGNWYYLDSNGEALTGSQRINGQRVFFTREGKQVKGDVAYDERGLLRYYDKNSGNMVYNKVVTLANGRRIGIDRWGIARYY
In short: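 Compound (50 µM) added to overnight S. mutans UA159 wild-type cultures; Gtfs concentrated from supernatants, run on duplicate SDS-PAGE; second gel used for zymogram, glucan band intensity taken as Gtf activity.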

[2] = biological target: T2, Glucosyltransferase-SI (Streptococcus mutans serotype c (strain ATCC 700610 / UA159)) (UniProt P13470); experiment: Inhibition of Wild-type Streptococcus mutans UA159 glucosyltransferase C at 50 uM by coomassie blue staining based SDS-PAGE method
T2 sequence (whole entry): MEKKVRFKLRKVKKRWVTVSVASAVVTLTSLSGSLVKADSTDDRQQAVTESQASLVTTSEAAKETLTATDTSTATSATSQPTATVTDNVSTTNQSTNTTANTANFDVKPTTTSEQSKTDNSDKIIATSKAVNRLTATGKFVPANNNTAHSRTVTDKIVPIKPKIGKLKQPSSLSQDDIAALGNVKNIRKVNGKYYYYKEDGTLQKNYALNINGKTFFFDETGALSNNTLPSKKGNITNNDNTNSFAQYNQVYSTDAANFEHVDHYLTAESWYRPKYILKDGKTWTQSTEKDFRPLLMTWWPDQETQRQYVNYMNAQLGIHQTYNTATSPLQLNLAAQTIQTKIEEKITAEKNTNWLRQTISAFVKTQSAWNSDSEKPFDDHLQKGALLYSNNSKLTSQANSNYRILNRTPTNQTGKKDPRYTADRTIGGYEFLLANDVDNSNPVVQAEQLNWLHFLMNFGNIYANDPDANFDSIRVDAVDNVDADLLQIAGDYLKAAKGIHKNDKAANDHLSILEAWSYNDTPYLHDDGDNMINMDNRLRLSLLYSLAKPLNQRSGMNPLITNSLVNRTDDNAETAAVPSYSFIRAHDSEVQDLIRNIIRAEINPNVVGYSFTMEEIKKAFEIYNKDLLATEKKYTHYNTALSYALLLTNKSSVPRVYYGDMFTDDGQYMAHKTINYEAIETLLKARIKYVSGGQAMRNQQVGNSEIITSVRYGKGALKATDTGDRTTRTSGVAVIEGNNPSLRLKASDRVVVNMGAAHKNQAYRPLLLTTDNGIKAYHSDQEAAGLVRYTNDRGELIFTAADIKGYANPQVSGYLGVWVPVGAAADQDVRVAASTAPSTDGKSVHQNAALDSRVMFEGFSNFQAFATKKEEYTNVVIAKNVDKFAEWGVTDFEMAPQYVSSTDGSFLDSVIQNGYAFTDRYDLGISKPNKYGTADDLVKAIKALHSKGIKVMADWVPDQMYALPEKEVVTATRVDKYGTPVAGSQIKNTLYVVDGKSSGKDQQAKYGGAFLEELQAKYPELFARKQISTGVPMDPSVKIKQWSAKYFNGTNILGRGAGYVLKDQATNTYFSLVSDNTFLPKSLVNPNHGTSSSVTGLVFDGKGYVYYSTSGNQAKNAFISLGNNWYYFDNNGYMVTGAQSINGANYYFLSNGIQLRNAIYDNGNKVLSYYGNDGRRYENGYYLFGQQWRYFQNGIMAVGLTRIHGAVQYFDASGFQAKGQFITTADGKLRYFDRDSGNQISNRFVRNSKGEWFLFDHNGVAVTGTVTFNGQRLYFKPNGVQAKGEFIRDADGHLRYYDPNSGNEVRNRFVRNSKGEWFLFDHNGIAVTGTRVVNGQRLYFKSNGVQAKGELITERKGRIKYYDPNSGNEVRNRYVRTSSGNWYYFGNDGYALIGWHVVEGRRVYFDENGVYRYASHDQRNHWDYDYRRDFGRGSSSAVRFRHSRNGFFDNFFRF
In short: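 Compound (50 µM) added to overnight S. mutans UA159 wild-type cultures; Gtfs collected and concentrated from supernatants, run on SDS-PAGE in duplicate; one gel Coomassie blue stained for protein levels.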

Row | inhibition [1] | inhibition [2] | Compound
1 | Active | Active | O=C(/C=C/c1cc(O)c(O)cc1O)c1ccccc1O (stereo in doubt; 18c)
2 | Active | Active | O=C(/C=C\c1ccc(O)cc1O)c1cccc(O)c1
3 | Active | Active | O=C(/C=C/c1ccc(O)cc1O)c1ccc(O)cc1
4 | Active | Active | O=C(/C=C\c1ccc(O)cc1O)c1ccc(O)cc1
5 | Active | Active | O=C(/C=C/c1ccc(O)cc1O)c1cccc(O)c1 (stereo in doubt; 9a)
